The source of these data is ChEMBL document CHEMBL1789904, “Imaging of Plasmodium liver stages to drive next-generation antimalarial drug discovery” (Science, 2011).

The subject of this experiment is Plasmodium yoelii. The experiment in a line: NOVARTIS: Antimalarial liver stage activity measured as reduction in Plasmodium yoelii schizont area in HepG2-A16-CD81 cells by immuno-fluorescence, and median schizont size at 10uM compound concentration. The format is functional, organism-based. The settings on record: for IC50: Plasmodium yoelii, HepG2-A16-CD81. The gist of the method:
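Host and parasite nuclei stained with Hoechst 33342, parasites with αPyHSP70 antibody; 25 images per well by high-content imaging; median parasite (schizont) area measured by automated image analysis, ~50 schizonts per experiment, two or more independent experiments.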

Take `CN1CCN(c2ccc(Nc3c4ccccc4nc4ccccc34)cc2)CC1`: the Schizont size was 45.82 um and the IC50 came out at 547 nM.
For `c1ccc2cc3c(N4CCN(CCN5CCN(c6ccnc7cc8ccccc8cc67)CC5)CC4)ccnc3cc2c1`, in that order: 135.69 um and 2910 nM.
`COc1ccc(-c2c(C(F)(F)F)nn(C)c2NC(=O)Nc2ccc(F)cc2F)cc1`: the Schizont size turned out to be 103.33 um and the IC50 was 3450 nM.
`O=C(c1cccs1)N1CCN(c2ccc([N+](=O)[O-])c(NC3CC3)c2)CC1` had a Schizont size of 83.6 um and an IC50 of 692 nM.
Taken in the same sequence, the figures for `CCc1ccccc1N=C1c2c(cccc2[N+](=O)[O-])C(=O)C1C(C)=O` (stereo not drawn) were 83.4 um and 2030 nM.
`CCOC(=O)c1c(NC(C)=O)sc2c1CCN(C(C)C)C2` had a Schizont size of 93.21 um and an IC50 of 3010 nM.
With `O=C(c1cccc(Cl)c1)N1CCN(c2ccc([N+](=O)[O-])c(NC3CC3)c2)CC1`, the Schizont size amounted to 102.71 um and the midpoint of inhibition, the IC50, lay at 3200 nM.
For `Oc1cccc(Nc2nc(NCC3CCCO3)c3ccccc3n2)c1` (stereo not drawn), the Schizont size is on record as 74.32 um and the IC50 was determined as 1040 nM.
In turn, `COc1ccc2nc(-c3ccccc3)cc(NCCN(C)C)c2c1` came in with a Schizont size of 69.1 um and an IC50 of 570 nM.
On to `c1ccc2c(NCCc3c[nH]cn3)c3ccccc3nc2c1`, for which the Schizont size is recorded as 110.22 um and the IC50 was 706 nM.
As for `CCOC(=O)C1=C(c2ccccc2)N=c2sc(=Cc3cc(C)n(-c4ccc(F)cc4)c3C)c(=O)n2C1c1cccc(OC)c1OC` (stereo not drawn), the Schizont size is 106.25 um and the midpoint of inhibition, the IC50, lay at 2450 nM.
For `OC(CNC1CCCCC1)Cn1c2ccccc2c2ccccc21` (stereo not drawn), the Schizont size was 143.41 um and the IC50 came to 3920 nM.
`CCCN(CCC)CCCNc1ccc(C(=O)Nc2ccc(C)c(F)c2)cc1[N+](=O)[O-]` showed a Schizont size of 83.5 um and a half-maximal inhibitory concentration (IC50) of 646 nM.
For `Cc1cc(OC(C)C(=O)N2CCc3ccccc32)ccc1Cl` (stereo not drawn), in that order: 59.6 um and 776 nM.
For `O=C(Nc1ccc(-c2nc3cc(NC(=O)c4ccc(Br)o4)ccc3[nH]2)cc1)c1ccc(Br)o1`, in that order: 101.14 um and 812 nM.
For the compound `O=C(c1cccc([N+](=O)[O-])c1)c1ccc(Cl)c(Cl)c1`, the Schizont size came to 108.65 um and the IC50 came out at 3810 nM.
Compound `c1ccc(Nc2ccnc(Nc3ccccc3)n2)cc1` had a Schizont size of 92.37 um and an IC50 of 1480 nM.
`COc1ccc(Nc2cc(C)nc(NCc3ccccc3)n2)cc1` displayed a Schizont size of 57.82 um and an IC50 of 636 nM.
Take `CCN(CC)CCN(Cc1cc2ccc(C)cc2[nH]c1=O)C(=S)NC(C)c1ccccc1` (stereo not drawn): the Schizont size came to 66.17 um and the IC50 was 883 nM.
Taken in the same sequence, the figures for `COC(=O)C1=C(C)NC2=C(C(=O)CC(c3ccccc3Cl)C2)C1c1ccc([N+](=O)[O-])cc1` (stereo not drawn) were 61.06 um and 842 nM.
Taken in the same sequence, the figures for `COc1ccc(C2CC(=O)C3=C(C2)NC(C)=C(C(=O)OC(C)C)C3c2cccc(C)c2)cc1OC` (stereo not drawn) were 90.91 um and 1840 nM.
On to `Cc1cc(Nc2cccc(F)c2)nc(NCc2ccccc2)n1`, for which the Schizont size stood at 73.06 um and the midpoint of inhibition, the IC50, lay at 1110 nM.
As to `CC1CC(N(C(=O)c2ccc(Cl)cc2Cl)c2ccccc2)c2ccccc2N1C(=O)c1ccc(Cl)cc1` (stereo not drawn), the Schizont size amounted to 110.64 um and half-maximal inhibition (IC50) was put at 3640 nM.
Taken in the same sequence, the figures for `O=c1c2c([nH]c3ccccc13)CCCCCC2` were 42.48 um and 727 nM.
Turning to `CC(C)c1nc(N2CCN(C(=O)Nc3ccccc3)CC2)c(C#N)c2c1COC(C)(C)C2`, the Schizont size is 82.25 um and the IC50 was found to be 1020 nM.
`Br.O=C(Cn1ccc(=NCc2ccccc2)cc1)c1ccc(I)cc1` registered a Schizont size of 44.99 um and an IC50 of 825 nM.
For `COc1ccc(C2CC(=O)C3=C(C2)NC(C)=C(C(=O)OC2CCCC2)C3c2cccc(C)c2)cc1OC` (stereo not drawn), in that order: 66.8 um and 779 nM.
As to `c1ccc(OCCOc2ccc(Nc3c4ccccc4nc4ccccc34)cc2)cc1`, the Schizont size worked out at 41.33 um and inhibition was half-maximal at 559 nM (IC50).
`CC(=O)N1c2ccc(C)cc2C(C)(c2ccccc2)CC1(C)C` (stereo not drawn) had a Schizont size of 105.42 um and an IC50 of 1250 nM.
Taken in the same sequence, the figures for `CCOc1ccc2[nH]c(=O)c(CN(CCN(CC)CC)C(=S)NCCCN(CC)CC)cc2c1` were 120.76 um and 2170 nM.
`CCCCCCCCn1c(C)[n+](CC)c2cc(C(=O)OCC)ccc21.[I-]` returned a Schizont size of 63.77 um and an IC50 of 990 nM.
Take `FC(F)(F)c1ccccc1NC(=S)N1CCCN(c2nc3ccc(Cl)cc3s2)CC1`: the Schizont size amounted to 91.85 um and the IC50 came to 1620 nM.
For `Cc1ccc(-c2cn3c([n+]2-c2ccccc2)SCC3)cc1.[Br-]`, the Schizont size is 62.52 um and the IC50 was 1090 nM.
On to `Cl.Fc1ccccc1Nc1nc(NCc2ccccc2)c2ccccc2n1`, for which the Schizont size is reported as 37.58 um and the IC50 came to 690 nM.
In turn, `C=CC[N+]1(CC#Cc2cccc3ccccc23)CCCCC1.[Br-]` displayed a Schizont size of 80.06 um and an IC50 of 908 nM.
Take `CCCCCCOc1ccc(C(C)=NNC2=NCCN2)cc1[N+](=O)[O-]`: the Schizont size was 60.96 um and inhibition was half-maximal at 784 nM (IC50).
For `Brc1ccc(-c2cn3c([n+]2-c2ccccc2)SCC3)cc1.[Br-]`, in that order: 78.7 um and 828 nM.
Turning to `Fc1ccc(Nc2nc(NCc3ccccc3)c3ccccc3n2)cc1`, the Schizont size is on record as 154.58 um and inhibition was half-maximal at 3790 nM (IC50).
`O=C(c1ccc([N+](=O)[O-])cc1)c1ccc(Cl)c(Cl)c1` had a Schizont size of 109.39 um and an IC50 of 1640 nM.
As for `CCC(=O)NC(c1ccccc1Cl)c1cc(Cl)c2cccnc2c1O` (stereo not drawn), the Schizont size is 55.11 um and the midpoint of inhibition, the IC50, lay at 1010 nM.
Taken in the same sequence, the figures for `Nc1cccc(C(=O)Nc2ccc(Oc3cccc(Oc4ccc(NC(=O)c5cccc(N)c5)cc4)c3)cc2)c1` were 90.81 um and 1760 nM.
Compound `O=[N+]([O-])c1cc(C(F)(F)F)ccc1N1CCCN(C(=S)Nc2ccccc2)CC1` returned a Schizont size of 93.73 um and an IC50 of 2230 nM.
`CCN1CCN(c2cc(C)c3cc(NC(=O)c4cc(OC)cc(OC)c4)ccc3n2)CC1`: the Schizont size is 113.77 um and 3740 nM corresponded to half-maximal inhibition (IC50).
Compound `COC(=O)c1c(-c2c(Cl)cccc2Cl)noc1NC(=O)NN1CCCCC1` came in with a Schizont size of 75.67 um and an IC50 of 647 nM.
Compound `CN(C)CCCN(Cc1cc2cc3c(cc2[nH]c1=O)OCO3)C(=S)Nc1cccc(Cl)c1` showed a Schizont size of 60.22 um and an IC50 of 818 nM.
Taken in the same sequence, the figures for `CCCCOc1ccc(N(C(C)=O)C2=C(N3CCOCC3)C(=O)c3ccccc3C2=O)cc1` were 74.84 um and 1790 nM.
Compound `CSc1nnc(-c2cccc([N+](=O)[O-])c2)n1Cc1ccccc1` registered a Schizont size of 97.38 um and an IC50 of 2510 nM.
For `CC(=O)N(C1=C(N2CCOCC2)C(=O)c2ccccc2C1=O)c1ccc(I)cc1`, in that order: 50.1 um and 602 nM.
For `CC(C)NCC(O)Cn1c2ccc(Cl)cc2c2cc(Cl)ccc21` (stereo not drawn), the Schizont size was determined as 88.41 um and the IC50 came out at 2970 nM.
For `CN(C)c1cc[n+](CC(=O)Nc2ccc(Cl)cc2)cc1.[Cl-]`, in that order: 69.62 um and 584 nM.
Compound `Cc1ccnc(NC(c2ccc3ccccc3c2)c2ccc3cccnc3c2O)c1` (stereo not drawn) yielded a Schizont size of 26.72 um and an IC50 of 556 nM.
Turning to `CCc1cc2c(cc1-c1csc(NC(=N)N)n1)C(C)(C)CCC2(C)C`, the Schizont size was found to be 92.27 um and the IC50 was found to be 2900 nM.
With `CC(=O)N(C1=C(N2CCOCC2)C(=O)c2ccccc2C1=O)c1cccc(Cl)c1`, the Schizont size stood at 43.73 um and the IC50 is 744 nM.
`Cc1ccc(Nc2cc(C)nc(NCc3ccccc3)n2)c(C)c1` displayed a Schizont size of 89.14 um and an IC50 of 1300 nM.
Taken in the same sequence, the figures for `CCCCc1c(C)nc2c(OC)cccc2c1O` were 42.59 um and 561 nM.
With `Cc1cccc(-c2cc3nc(C)c(C)c(O)n3n2)c1`, the Schizont size is 67.43 um and the IC50 turned out to be 1100 nM.
On to `CCCCCc1c(C)c(C#N)c2nc3ccccc3n2c1NCCN(CC)CC`, for which the Schizont size stood at 74 um and half-maximal inhibition (IC50) was put at 702 nM.
The compound `COc1ccc(C2Sc3ccccc3N=C3C2=C(O)c2ccccc23)cc1` (stereo not drawn) showed a Schizont size of 39.14 um and an IC50 of 706 nM.
In the case of `Cl.Nc1ccc(N2CCCCCC2)cc1`, the Schizont size is on record as 77.66 um and the IC50 is 1950 nM.
`Cc1ncc(CCCCN(C)C)c2c1[nH]c1ccccc12` had a Schizont size of 132.56 um and an IC50 of 2770 nM.
For `CCC[n+]1cccc2ccc3cccnc3c21`, in that order: 43.42 um and 903 nM.
With `Cc1cn2c3ccccc3n(CCN3CCCC3)c2n1`, the Schizont size is recorded as 126.09 um and the IC50 stood at 1070 nM.
In the case of `CC(=O)Nc1nc(C)c(-c2csc(Nc3ccc(C)cc3)n2)s1`, the Schizont size is on record as 104.48 um and the IC50 was found to be 1890 nM.
`O=C(c1cnsn1)N1CCCC(COc2cccc(CN3CCC(Cc4ccccc4)CC3)c2)C1` (stereo not drawn) had a Schizont size of 69.41 um and an IC50 of 609 nM.

In general, IC50 refers to the concentration that inhibits the measured activity by half. Lower therefore signals greater potency.
